Data set [1] has as its target T1, ABCG2 (Homo sapiens, UniProt Q9UNQ0).
T1 sequence (Q9UNQ0 1-655): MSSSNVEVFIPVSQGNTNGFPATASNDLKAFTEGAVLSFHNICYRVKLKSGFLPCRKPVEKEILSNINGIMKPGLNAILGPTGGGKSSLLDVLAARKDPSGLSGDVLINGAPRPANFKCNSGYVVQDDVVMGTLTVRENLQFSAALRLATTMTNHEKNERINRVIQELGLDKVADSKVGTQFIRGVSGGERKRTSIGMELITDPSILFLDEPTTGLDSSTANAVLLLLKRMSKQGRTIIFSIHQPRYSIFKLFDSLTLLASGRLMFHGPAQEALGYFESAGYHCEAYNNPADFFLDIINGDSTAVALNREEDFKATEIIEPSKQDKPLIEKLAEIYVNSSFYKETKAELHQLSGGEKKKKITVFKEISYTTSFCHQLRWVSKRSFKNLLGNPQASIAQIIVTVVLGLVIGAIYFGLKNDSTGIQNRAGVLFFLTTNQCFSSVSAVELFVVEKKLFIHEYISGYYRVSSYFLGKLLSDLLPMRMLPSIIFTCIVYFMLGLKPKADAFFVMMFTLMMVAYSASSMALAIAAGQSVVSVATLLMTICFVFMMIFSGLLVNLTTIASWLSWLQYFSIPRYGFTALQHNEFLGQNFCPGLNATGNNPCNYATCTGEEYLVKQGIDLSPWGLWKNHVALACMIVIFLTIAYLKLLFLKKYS
Type of data set: cell-based. Particulars: for class: ranked by apparent affinity and maximal extent of inhibition; for ABCG2 inhibition (in words): at 2 and 10 µM.

The test system of data set [2] is HEK293-ABCG2 and HEK293-pcDNA3.1 cells. In words: Cytotoxicity, MTT colorimetric assay, 72 h. Particulars: for IG50 (cytotoxicity, µM): concentration producing 50% inhibition of cell growth, MTT, 72 h. In kind it is cell-based, human. The method in brief: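 HEK293-ABCG2 and empty-vector HEK293-pcDNA3.1 cells (DMEM high glucose, 10% FBS, 0.75 mg/mL G418) seeded at 1 × 10^4 cells/well, attached 24 h at 37 °C, 5% CO2. Exposed 72 h to various concentrations of test compound (DMSO stock diluted in medium). MTT (5 mg/mL solution) added for 4 h, formazan dissolved in DMSO, A570 read. Triplicates; viability relative to 0.1% DMSO control (100%).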

Read-outs that look alike come from different tables or passages of the source.

Turning to `COc1cc(OC)c(/C=C/C(=O)c2cn(C)c3ccccc23)c(OC)c1` [Compound 37], the class in data set [1] (Table 2) is 1 (Class 1 included high-affinity inhibitors (IC50 < 1 µM) producing a complete inhibition at both 2 and 10 µM). Also, in data set [2], the “IG50 (cytotoxicity, µM)” value is recorded as 4.0 ± 0.2 µM.

For the compound `COc1cccc(OC)c1C(=O)/C=C/c1cn(C)c2ccccc12` [Compound 43], the class in data set [1] (Table 2) came to 3. Also, the “ABCG2 inhibition (in words)” value in data set [1] was “especially low, if any, inhibition”.

Regarding `COc1cccc(/C=C/C(=O)c2c(OC)cccc2OC)c1` [Compound 3], the class in data set [1] (Table 1) is reported as 3.

For `COc1cc(OC)c(OC)cc1/C=C/C(=O)c1c(OC)cccc1OC` [Compound 7], the class in data set [1] (Table 1) is 3.

Consider `COc1cc(O)c(C(=O)/C=C/c2cc(OC)c(OC)c(OC)c2)c(OC)c1` [Compound 33], for which the class in data set [1] (Table 1) is given as 2 (Class 2 comprised high-affinity inhibitors producing an incomplete maximal inhibition (limited to 50–75%)).

Regarding `COc1cc(OC)c(/C=C/C(=O)c2c(OC)cc(OC)cc2OC)c(OC)c1` [Compound 13], the class in data set [1] (Table 1) is on record as 3.

Regarding `COc1cc(O)c(C(=O)/C=C/c2c(OC)cccc2OC)c(OC)c1` [Compound 27], the class in data set [1] (Table 1) was 1 (Class 1 included high-affinity inhibitors (IC50 < 1 µM) producing a complete inhibition at both 2 and 10 µM).

Take `CCOc1cc(OCC)c(/C=C/C(=O)c2c(OCC)cc(OCC)cc2OCC)c(OCC)c1` [Compound 16]: the class in data set [1] (Table 1) is on record as 2 (Class 2 comprised high-affinity inhibitors producing an incomplete maximal inhibition (limited to 50–75%)).

In the case of `COc1ccc(C(=O)/C=C/c2cn(C)c3ccccc23)c(OC)c1` [Compound 40], the class in data set [1] (Table 2) was found to be 3.

Turning to `COc1ccc(/C=C/C(=O)c2c(OC)cccc2OC)c(OC)c1OC` [Compound 6], in data set [1] (Table 1), the class was found to be 3. For the same compound, the “ABCG2 inhibition (in words)” value in data set [1] is listed as “no inhibition at all”.

Take `CCOc1cccc(OCC)c1C(=O)/C=C/c1c(OC)cc(OC)cc1OC` [Compound 9]: the class in data set [1] (Table 1) amounted to 3.

Turning to `COc1ccc(/C=C/C(=O)c2ccc(OC)cc2OC)c(OC)c1` [Compound 12], in data set [1] (Table 1), the class was 2 (Class 2 comprised high-affinity inhibitors producing an incomplete maximal inhibition (limited to 50–75%)).

In the case of `COc1cc(O)c(C(=O)/C=C/c2ccccc2OC)c(OC)c1` [Compound 30], the class in data set [1] (Table 1) is 3.

As to `COc1ccc(C(=O)/C=C/c2ccc(OC)c(OC)c2)c(O)c1` [Compound 20], in data set [1] (Table 1), the class is reported as 2 (Class 2 comprised high-affinity inhibitors producing an incomplete maximal inhibition (limited to 50–75%)).

On to `COc1cc(OC)c(/C=C/C(=O)c2c(OC)cccc2OC)c(OC)c1` [Compound 5], for which the class in data set [1] (Table 1) was 3.

Regarding `COc1cc(OC)c(C(=O)/C=C/c2cn(C)c3ccccc23)c(OC)c1` [Compound 42], the class in data set [1] (Table 2) is listed as 3. Besides, the “ABCG2 inhibition (in words)” value in data set [1] is given as “especially low, if any, inhibition”.

For `COc1cccc(OC)c1/C=C/C(=O)c1cn(C)c2ccccc12` [Compound 38], the class in data set [1] (Table 2) is 1 (Class 1 included high-affinity inhibitors (IC50 < 1 µM) producing a complete inhibition at both 2 and 10 µM).

Turning to `COc1cc(/C=C/C(=O)c2ccc(OC)cc2O)cc(OC)c1` [Compound 18], in data set [1] (Table 1), the class is on record as 2 (Class 2 comprised high-affinity inhibitors producing an incomplete maximal inhibition (limited to 50–75%)).

Regarding `COc1ccc(C(=O)/C=C/c2ccc(OC)cc2OC)c(O)c1` [Compound 26], in data set [1] (Table 1), the class is reported as 2 (Class 2 comprised high-affinity inhibitors producing an incomplete maximal inhibition (limited to 50–75%)).

Regarding `COc1cc(/C=C/C(=O)c2c(OC)cccc2OC)cc(OC)c1OC` [Compound 8], in data set [1] (Table 1), the class worked out at 3. Besides, in data set [1], the “ABCG2 inhibition (in words)” value is listed as “low inhibition”.

For the compound `COc1cc(OC)c(/C=C/C(=O)c2c(O)cc(OC)cc2OC)c(OC)c1` [Compound 32], the class in data set [1] (Table 1) turned out to be 3.

On to `COc1ccccc1/C=C/C(=O)c1c(OC)cccc1OC` [Compound 2], for which the class in data set [1] (Table 1) is reported as 3.

For `COc1cccc(OC)c1C(=O)/C=C/c1ccccc1` [Compound 1], the class in data set [1] (Table 1) was found to be 3.

As to `COc1ccc(/C=C/C(=O)c2c(OC)cc(OC)cc2OC)c(OC)c1` [Compound 14], in data set [1] (Table 1), the class is listed as 3.

Turning to `Cn1cc(/C=C/C(=O)c2cn(C)c3ccccc23)c2ccccc21` [Compound 44, 1,3-diindolylpropenone], the class in data set [1] (Table 2) turned out to be 3.

For `COc1cc(OC)c(/C=C/C(=O)c2cn(C)c3ccc(OC)cc23)c(OC)c1` [Compound 39], in data set [1] (Table 2), the class is 1 (Class 1 included high-affinity inhibitors (IC50 < 1 µM) producing a complete inhibition at both 2 and 10 µM). Further, in data set [2], the “fold lower IG50 than compounds 27 and 38” value is reported as 50 fold; the “IG50 (cytotoxicity, µM)” value is 1.0 ± 0.1 µM.

For `COc1cccc(/C=C/C(=O)c2c(O)cc(OC)cc2OC)c1` [Compound 31], the class in data set [1] (Table 1) is 1 (Class 1 included high-affinity inhibitors (IC50 < 1 µM) producing a complete inhibition at both 2 and 10 µM). Moreover, in data set [2], the “IG50 (cytotoxicity, µM)” value was determined as 10.0 ± 2.1 µM.

Turning to `COc1cc(O)c(C(=O)/C=C/c2ccccc2)c(OC)c1` [Compound 29], the class in data set [1] (Table 1) is recorded as 2 (Class 2 comprised high-affinity inhibitors producing an incomplete maximal inhibition (limited to 50–75%)).

In the case of `COc1cc(/C=C/C(=O)c2cn(C)c3ccccc23)cc(OC)c1OC` [Compound 36], in data set [1] (Table 2), the class stood at 3.

With `COc1ccc(C(=O)/C=C/c2cc(OC)ccc2OC)c(O)c1` [Compound 23], in data set [1] (Table 1), the class was 2 (Class 2 comprised high-affinity inhibitors producing an incomplete maximal inhibition (limited to 50–75%)).

Turning to `COc1cc(OC)c(C(=O)/C=C/c2c(OC)cccc2OC)c(OC)c1` [Compound 15], in data set [1] (Table 1), the class is 3. The “ABCG2 inhibition (in words)” value in data set [1] is “especially low, if any, inhibition”.

With `COc1cccc(OC)c1/C=C/C(=O)c1ccccc1` [Compound 17], the class in data set [1] (Table 1) is recorded as 3. Besides, the “ABCG2 inhibition (in words)” value in data set [1] was “especially low, if any, inhibition”.

For `COc1ccc(C(=O)/C=C/c2c(OC)cccc2OC)c(O)c1` [Compound 25], in data set [1] (Table 1), the class was 2 (Class 2 comprised high-affinity inhibitors producing an incomplete maximal inhibition (limited to 50–75%)).

As to `CCOc1cccc(OCC)c1C(=O)/C=C/c1ccc(OC)cc1OC` [Compound 11], the class in data set [1] (Table 1) was 3.

With `CCOc1cccc(OCC)c1C(=O)/C=C/c1c(OC)cccc1OC` [Compound 10], in data set [1] (Table 1), the class is given as 3. Also, the “ABCG2 inhibition (in words)” value in data set [1] was “especially low, if any, inhibition”.

With `COc1cccc(OC)c1/C=C/C(=O)c1c(OC)cccc1OC` [Compound 4], the class in data set [1] (Table 1) was 3.

Consider `COc1ccc(/C=C/C(=O)c2cn(C)c3ccccc23)c(OC)c1` [Compound 35], for which the class in data set [1] (Table 2) is listed as 3.

Take `COc1cc(O)c(C(=O)/C=C/c2ccc(OC)c(OC)c2OC)c(OC)c1` [Compound 34]: in data set [1] (Table 1), the class was 3.

Take `COc1cc(/C=C/C(=O)c2c(O)cc(OC)cc2OC)cc(OC)c1` [Compound 28]: the class in data set [1] (Table 1) is 1 (Class 1 included high-affinity inhibitors (IC50 < 1 µM) producing a complete inhibition at both 2 and 10 µM). Further, in data set [2], the “IG50 (cytotoxicity, µM)” value amounted to 6.0 ± 0.4 µM.
